Experimental findings from ChEMBL document CHEMBL1926502, “The discovery of UK-369003, a novel PDE5 inhibitor with the potential for oral bioavailability and dose-proportional pharmacokinetics” (Bioorg Med Chem, 2012) are described below.

One data set is filed under the species Homo sapiens. In words: Selectivity ratio of IC50 for PDE6 to IC50 for human PDE5. The method, boiled down:
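PDE5 was prepared from human corpus cavernosum and cone PDE6 from dog retina (anion-exchange fraction). IC50s came from concentration–response curves in a scintillation proximity assay with [3H]/unlabelled cGMP (1:3) at about 1/3 Km, so IC50 = Ki. Buffer was 20 mM Tris-HCl pH 7.4, 5 mM MgCl2, 1 mg/mL BSA; 30–60 min at 30 °C, <30% turnover. Ratio = PDE6 IC50/PDE5 IC50.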

In data set [1] the target is cGMP-specific 3',5'-cyclic phosphodiesterase (Homo sapiens, UniProt O76074). The experiment in a line: Inhibition of human PDE5 isolated from corpus cavernosum after 30 to 60 mins by scintillation counting method.
Data set [2] in a line: Lipophilicity, log D of the compound at pH 7.4. Type of data set: physicochemical. As to conditions: buffer.
Data set [3] can be described thus: Half life in human liver microsomes. Type of data set: ADME, Microsome.
Data set [4] is described as follows: Apparent permeability from apical to basolateral side of human Caco2 cells at 25 uM. Type of data set: ADME, cell-based. As to conditions: Caco-2. In general terms: Passage across Caco-2 layers is used to estimate intestinal permeability.
Another data set concerns Caco-2. The experiment in a line: Efflux ratio of apparent permeability from apical to basolateral to basolateral to apical side of human Caco2 cells. Type of data set: ADME, cell-based. The method, boiled down:
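Caco-2 cell monolayers; flux measured in both directions, and the efflux ratio is taken as apical→basolateral flux divided by basolateral→apical flux.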

Data set [5] can be described thus: Clearance in dog at 0.5 mg/kg, iv. Type of data set: ADME, organism-based, Canis lupus familiaris. Also on record: dose 0.5 mg/kg, route intravenous. As to conditions: in vivo.
Data set [6] is described as follows: Volume of distribution in dog at 0.5 mg/kg, iv and 1 mg/kg, po. Type of data set: ADME, organism-based, Canis lupus familiaris. As to conditions: in vivo.
Data set [7] is described as follows: Elimination half life in dog at 0.5 mg/kg, iv and 1 mg/kg, po. Type of data set: ADME, organism-based, Canis lupus familiaris. As to conditions: in vivo, read-out: beta t1/2 (converted).
A short description of data set [8]: Oral bioavailability in dog at 1 mg/kg. Type of data set: ADME, organism-based, Canis lupus familiaris. To be noted: in vivo.

In the case of `CCN1CCN(S(=O)(=O)c2cnc(OCCOC)c(-c3nc4c5n(nc4c(=O)[nH]3)CCCC5C)c2)CC1` (single isomer, unassigned; (-)) [listing 1 of 2 here], in the data set listed under Homo sapiens, the Ratio IC50 worked out at 490.

Broadly, the IC50 is the point on the concentration scale where inhibition reaches its midpoint. In general, logD refers to the decadic logarithm of the distribution of all forms, ionised or not, between an organic phase and buffer at a given pH. The low end stands for a more hydrophilic compound, the high end for a more lipophilic compound. One may read the Papp A→B as how fast a substance crosses the layer from the apical side. On to `CCc1c2nc(-c3cc(S(=O)(=O)N4CCN(C)CC4)cnc3OCCOC)[nH]c(=O)c2nn1CC(C)C`, for which, in data set [1], the half-maximal inhibitory concentration (IC50) is 2.89 nM. Besides, the Ratio IC50 in the data set filed under Homo sapiens is 237. For the same compound, the logD in data set [2] was 2.3. The compound further returned a half-life in [3] of 28 min. Moreover, the apical-to-basolateral permeability (Papp A→B) at 25 µM in data set [4] stood at 19 ×10⁻⁶ cm/s. Moreover, the Ratio with Caco-2 came to 2.2.

As to `CCCOc1ncc(S(=O)(=O)N2CCN(CC)CC2)cc1-c1nc2c3n(nc2c(=O)[nH]1)CCCC3`, the IC50 in [1] was 2.47 nM. In addition, the Ratio IC50 in the data set listed under Homo sapiens came out at 55.

Compound `CCc1c2nc(-c3cc(S(=O)(=O)N4CCN(CC)CC4)cnc3OCCOC)[nH]c(=O)c2nn1CC1CC1` showed a concentration for half-maximal inhibition (IC50) in [1] of 1.01 nM. For the same compound, in the data set listed under Homo sapiens, the Ratio IC50 stood at 189.

Take `CCOc1ncc(S(=O)(=O)N2CCN(CC)CC2)cc1-c1nc2c3n(nc2c(=O)[nH]1)CCCC3C` (single isomer, unassigned; (+)): the IC50 in data set [1] was determined as 3.35 nM.

In the case of `CCCn1nc2c(=O)[nH]c(-c3cc(S(=O)(=O)N4CCN(C)CC4)cnc3OCCOC)nc2c1CC`, the IC50 in data set [1] was determined as 4.35 nM. For the same compound, in the data set listed under Homo sapiens, the Ratio IC50 is 165.

On to `CCCCOc1ncc(S(=O)(=O)N2CCN(CC)CC2)cc1-c1nc2c(CC)n(CCN(C)C)nc2c(=O)[nH]1`, for which the IC50 in [1] stood at 1 nM. For the same compound, in the data set filed under Homo sapiens, the Ratio IC50 came to 171. In data set [2], this compound yielded a logD of 3. For the same compound, the Papp A→B at 25 µM in data set [4] stood at 2.8 ×10⁻⁶ cm/s. For the same compound, the Ratio in the data set with Caco-2 was found to be 7.

In general, clearance refers to a measure of how efficiently the substance is removed, as volume per time. Low values mean inefficient removal, high ones efficient removal. The term bioavailability denotes the share of a dose that reaches the circulation, judged against a reference dose that is usually intravenous. Read a low bioavailability as poor availability. `CCN1CCN(S(=O)(=O)c2cnc(OCCOC)c(-c3nc4c5n(nc4c(=O)[nH]3)CCCC5C)c2)CC1` (single isomer, unassigned; (-)) [listing 2 of 2 here]: the 50% inhibitory concentration (IC50) in [1] came to 1.96 nM. The compound also displayed a logD in data set [2] of 1.6. In addition, the half-life in data set [3] is 11.2 min; in data set [7] it was 90 min. Besides, in data set [4], the Papp A→B at 25 µM was 24 ×10⁻⁶ cm/s. In the data set with Caco-2, the Ratio was found to be 1.5. For the same compound, the clearance in [5] was 20 mL/min/kg. This compound also gave a Vd in data set [6] of 2.6 L/kg. This compound came in with a bioavailability in [8] of 18%.

`CCc1c2nc(-c3cc(S(=O)(=O)N4CCN(CC)CC4)cnc3OCCOC)[nH]c(=O)c2nn1CCN1CCOCC1` gave an IC50 in data set [1] of 1.27 nM. For the same compound, the Ratio IC50 in the data set filed under Homo sapiens was found to be 210. This compound also had a log distribution coefficient (logD) in [2] of 1.1. This compound also returned a half-life in [3] of 48 min. Further, the Papp A→B at 25 µM in [4] worked out at 2.8 ×10⁻⁶ cm/s. The Ratio with Caco-2 stood at 8.

Take `CCCCOc1ncc(S(=O)(=O)N2CCN(CC)CC2)cc1-c1nc2c(CC)n(C3CCN(C)CC3)nc2c(=O)[nH]1`: the IC50 in data set [1] came out at 0.74 nM. Moreover, the Ratio IC50 in the data set filed under Homo sapiens came to 184.

Take `CCN1CCN(S(=O)(=O)c2cnc(OCCOC)c(-c3nc4c5n(nc4c(=O)[nH]3)CCCC5C)c2)CC1` (single isomer, unassigned; (+)): in the data set filed under Homo sapiens, the Ratio IC50 amounted to 149.

As to `CCOc1ncc(S(=O)(=O)N2CCN(CC)CC2)cc1-c1nc2c3n(nc2c(=O)[nH]1)CCCC3`, the IC50 in data set [1] is 10.8 nM. The Ratio IC50 in the data set listed under Homo sapiens was 70.

As to `CCc1c2nc(-c3cc(S(=O)(=O)N4CCN(CC)CC4)cnc3OCCOC)[nH]c(=O)c2nn1C(C)C`, half-maximal inhibition in data set [1] (IC50) was put at 1.36 nM. The Ratio IC50 in the data set listed under Homo sapiens amounted to 354.

`CCCOc1ccc(S(=O)(=O)N2CCN(CC)CC2)cc1-c1nc2c(CC)n(Cc3ccccn3)nc2c(=O)[nH]1`: in the data set filed under Homo sapiens, the Ratio IC50 is 842.

Turning to `CCc1c2nc(-c3cc(S(=O)(=O)N4CCN(CC)CC4)cnc3OCC(C)C)[nH]c(=O)c2nn1CCOC`, the concentration for half-maximal inhibition (IC50) in [1] is 0.69 nM. The Ratio IC50 in the data set listed under Homo sapiens worked out at 204. In [2], this compound showed a log distribution coefficient (logD) of 2.9. In addition, the half-life in data set [3] is 7 min. The Papp A→B at 25 µM in [4] was 40 ×10⁻⁶ cm/s. In addition, the Ratio in the data set with Caco-2 worked out at 1.1.

Take `CCCn1nc2c(=O)[nH]c(-c3cc(S(=O)(=O)N4CCN(CC)CC4)cnc3OCCOC)nc2c1CC`: the IC50 in data set [1] is 1.83 nM. Also, the Ratio IC50 in the data set listed under Homo sapiens was 170.

For `CCOc1ncc(S(=O)(=O)N2CCN(CC)CC2)cc1-c1nc2c3n(nc2c(=O)[nH]1)CCCC3C` (single isomer, unassigned; (-)), in the data set filed under Homo sapiens, the Ratio IC50 came out at 55.
